Among the data in ChEMBL document CHEMBL2331240, “Focused library development of 2-phenylacrylamides as broad spectrum cytotoxic agents” (2013) are GI50 values, retold here.

Test [1] is described as follows: Cytotoxicity against human BE(2)-C cells assessed as growth inhibition measured after 72 hrs by MTT assay. In kind it is functional. An outline of the steps:
(§1)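 Cells in log phase were seeded in duplicate at 2500–4000 cells/well in supplemented DMEM (37 °C, 5% CO2). Drug from a 40 mM DMSO stock was added on day 0, 24 h post-plating. Read-out was MTT absorbance at 540 nm after 72 h.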
On the technique in general: Tetrazolium dyes change colour on reduction, which living cells bring about.

Test [2] is described as follows: Cytotoxicity against human SJ-G2 cells assessed as growth inhibition measured after 72 hrs by MTT assay. The note with it: SJ-G2, 72 h. In kind it is functional. The method in brief: as §1
A further test relates to HT-29. Put plainly: Cytotoxicity against human HT-29 cells assessed as growth inhibition measured after 72 hrs by MTT assay. In kind it is functional. The note with it: HT-29, 72 h. An outline of the steps: as §1
A short description of test [3]: Cytotoxicity against human H460 cells assessed as growth inhibition measured after 72 hrs by MTT assay. The settings on record: NCI-H460, 72 h. In kind it is functional. The method in brief: as §1
The subject of another test is SW480. Put plainly: Cytotoxicity against human SW480 cells assessed as growth inhibition measured after 72 hrs by MTT assay. The settings on record: SW480, 72 h. In kind it is functional. The method in brief: as §1
The test system of another test is A-431. Put plainly: Cytotoxicity against human A431 cells assessed as growth inhibition measured after 72 hrs by MTT assay. The settings on record: A-431, 72 h. In kind it is functional. The method in brief:
as §1

The next test deals with MCF7. Put plainly: Cytotoxicity against human MCF7 cells assessed as growth inhibition measured after 72 hrs by MTT assay. Type of test: functional. The note with it: MCF7, 72 h. The method in brief:
as §1

A short description of test [4]: Cytotoxicity against mouse SMA cells assessed as growth inhibition measured after 72 hrs by MTT assay.
The nature of test [5]: Cytotoxicity against human MIA cells assessed as growth inhibition measured after 72 hrs by MTT assay. In kind it is functional. The method in brief: as §1
In the next test the test system is DU-145. Put plainly: Cytotoxicity against human DU145 cells assessed as growth inhibition measured after 72 hrs by MTT assay. In kind it is functional. The settings on record: DU-145, 72 h. The method in brief:
as §1

For another test, the system named is A2780. Put plainly: Cytotoxicity against human A2780 cells assessed as growth inhibition measured after 72 hrs by MTT assay. Type of test: functional. The note with it: A2780, 72 h. An outline of the steps:
as §1

On to `N#C/C(=C\c1ccc([N+](=O)[O-])cc1)C(=O)c1c[nH]c2ccccc12`, for which the GI50 was found to be 40 µM in test [1]; 37 µM in test [2]; 41 µM in the test with HT-29; 47 µM in test [3]; 42 µM with SW480; 46 µM in the test with A-431. Besides, the GI50 in the test with MCF7 turned out to be 35 µM; in test [4], 60 µM; in test [5], 46 µM; in the test with DU-145, 59 µM; in the test on A2780 it was 48 µM.

On to `COc1ccc(CNC(=O)/C(C#N)=C/c2ccc(C)cc2)cc1`, for which the GI50 in [1] was found to be 35 µM; in [2], 39 µM; in the test on HT-29 it was 36 µM; in test [3], 41 µM; with SW480, 34 µM; in the test on A-431, 26 µM. The GI50 in the test with MCF7 was found to be 36 µM; in [4], 42 µM; in [5], 38 µM; with DU-145, 34 µM; with A2780, 33 µM.

With `N#C/C(=C\c1ccco1)C(=O)NCc1ccc(Cl)c(Cl)c1`, the GI50 in test [1] is above 50 µM; in [2] it was above 50 µM; in the test with HT-29 it was 20 µM; in test [3], above 50 µM; in the test with SW480, above 50 µM; in the test with A-431, above 50 µM. The GI50 was 20 µM in the test on MCF7; 38 µM in test [4]; above 50 µM in test [5]; 24 µM in the test on DU-145; above 50 µM with A2780.

`COc1ccc(CNC(=O)/C(C#N)=C/c2ccc(C)o2)cc1`: the GI50 in test [1] was 21 µM; in [2], 75 µM; in the test on HT-29, 92 µM; in [3], above 100 µM; with SW480, 29 µM; with A-431, 58 µM. The GI50 came to 21 µM with MCF7; 69 µM in test [4]; 51 µM in test [5]; 39 µM in the test on DU-145; 60 µM with A2780.

As to `COc1ccc(CNC(=O)/C(C#N)=C/c2ccc(Cl)cc2)cc1`, the GI50 in test [1] turned out to be 12 µM; in [2], 11 µM; in the test with HT-29, 7 µM; in test [3] it was 14 µM; with SW480, 10 µM; in the test on A-431, 6 µM. For the same molecule, the GI50 was 11 µM in the test on MCF7; 17 µM in test [4]; 16 µM in [5]; 7 µM in the test with DU-145; 7 µM in the test with A2780.

As for `COc1ccc(CNC(=O)/C(C#N)=C/c2ccc3ccccc3c2)cc1`, the GI50 in test [1] was 42 µM; in test [2], 40 µM; in the test on HT-29, 54 µM; in test [3] it was above 100 µM; in the test on SW480, 41 µM; in the test with A-431, 37 µM. The GI50 with MCF7 is 33 µM; in [4], 43 µM; in test [5] it was 49 µM; in the test with DU-145, 80 µM; in the test on A2780, 40 µM.

For `COc1ccc(/C=C(\C#N)C(=O)NCc2ccc(Cl)c(Cl)c2)cc1`, the GI50 in test [1] is 93 µM; in [2] it was above 100 µM; with HT-29, above 100 µM; in test [3], above 100 µM; with SW480 it was 95 µM; with A-431, 90 µM. The GI50 was 45 µM with MCF7; above 100 µM in [4]; 79 µM in [5]; 70 µM with DU-145; 86 µM in the test on A2780.

Take `COc1ccc(CNC(=O)/C(C#N)=C/c2ccc(-c3ccccc3)o2)cc1`: the GI50 in test [1] was above 100 µM; in [2] it was above 100 µM; in the test on HT-29 it was 56 µM; in test [3], above 100 µM; in the test on SW480, above 100 µM; in the test with A-431, above 100 µM. Besides, the GI50 was 3 µM with MCF7; above 100 µM in test [4]; above 100 µM in test [5]; above 100 µM with DU-145; above 100 µM in the test with A2780.

For the molecule `COc1ccc(CNC(=O)/C(C#N)=C/c2cccc3ccccc23)cc1`, the GI50 in test [1] worked out at 14 µM; in test [2] it was 15 µM; in the test with HT-29, 13 µM; in test [3], 15 µM; in the test on SW480 it was 14 µM; in the test on A-431, 15 µM. In addition, the GI50 was found to be 16 µM with MCF7; 15 µM in test [4]; 15 µM in test [5]; 16 µM with DU-145; 16 µM in the test on A2780.

`COc1ccc(CNC(=O)/C(C#N)=C/c2ccco2)cc1`: the GI50 worked out at 24 µM in test [1]; 31 µM in test [2]; 22 µM in the test with HT-29; 32 µM in test [3]; 31 µM in the test on SW480; 16 µM in the test on A-431. Also, the GI50 in the test on MCF7 came to 27 µM; in test [4] it was 33 µM; in [5], 34 µM; with DU-145, 29 µM; in the test with A2780, 24 µM.

In the case of `COc1ccc(CNC(=O)/C(C#N)=C/c2ccccc2)cc1`, the GI50 in [1] was 15 µM; in test [2] it was 17 µM; in the test on HT-29 it was 9 µM; in [3], 18 µM; with SW480, 14 µM; with A-431, 9 µM. Also, the GI50 in the test with MCF7 worked out at 18 µM; in [4] it was 16 µM; in test [5] it was 24 µM; in the test on DU-145, 13 µM; in the test with A2780, 9 µM.

As for `COc1ccc(CNC(=O)/C(C#N)=C/c2cc(Br)co2)cc1`, the GI50 in test [1] was 36 µM; in test [2], 23 µM; with HT-29, 36 µM; in [3] it was above 100 µM; in the test on SW480, above 100 µM; with A-431, 14 µM. For the same molecule, the GI50 in the test on MCF7 was 20 µM; in [4], above 100 µM; in test [5], 65 µM; with DU-145, 61 µM; in the test with A2780, 28 µM.

With `N#C/C(=C\c1ccc2ccccc2c1)C(=O)NCc1ccc(Cl)c(Cl)c1`, the GI50 in test [1] was 40 µM; in [2], 49 µM; in the test on HT-29, 44 µM; in test [3] it was above 100 µM; in the test on SW480, 50 µM; with A-431 it was 50 µM. Moreover, the GI50 came out at 29 µM with MCF7; 64 µM in test [4]; 44 µM in test [5]; 77 µM in the test on DU-145; 44 µM with A2780.

As for `N#C/C(=C\c1c(F)c(F)c(F)c(F)c1F)C(=O)c1c[nH]c2ccccc12`, the concentration for 50% growth inhibition (GI50) in test [1] came out at 10 µM; in test [2], 14 µM; with HT-29, 18 µM; in test [3], 35 µM; in the test with SW480 it was 18 µM; in the test with A-431, 19 µM. Besides, the GI50 was determined as 13 µM in the test on MCF7; 20 µM in test [4]; 21 µM in test [5]; 30 µM with DU-145; 11 µM in the test on A2780.

Regarding `COc1ccc(CNC(=O)/C(C#N)=C/c2ccoc2)cc1`, the GI50 was 7 µM in test [1]; 8 µM in test [2]; 6 µM in the test with HT-29; 8 µM in test [3]; 8 µM in the test with SW480; 5 µM in the test on A-431. Besides, the GI50 amounted to 7 µM in the test with MCF7; 7 µM in [4]; 8 µM in test [5]; 7 µM with DU-145; 6 µM in the test with A2780.

`COc1ccc(CNC(=O)/C(C#N)=C/c2ccc[nH]2)cc1`: the GI50 in test [1] is 47 µM; in test [2], above 50 µM; with HT-29 it was above 50 µM; in test [3] it was above 50 µM; in the test on SW480, above 50 µM; with A-431 it was above 50 µM. Moreover, the GI50 is 34 µM in the test with MCF7; above 50 µM in [4]; above 50 µM in test [5]; above 50 µM with DU-145; above 50 µM with A2780.

Regarding `N#C/C(=C\c1ccc[nH]1)C(=O)NCc1ccc(Cl)c(Cl)c1`, the GI50 in test [1] was 43 µM; in test [2] it was above 50 µM; with HT-29, 85 µM; in test [3], above 50 µM; with SW480, above 50 µM; in the test with A-431, above 50 µM. In addition, the GI50 was 6 µM with MCF7; above 50 µM in test [4]; above 50 µM in test [5]; above 50 µM in the test on DU-145; above 50 µM in the test with A2780.

For the molecule `N#C/C(=C\c1ccc(Cl)cc1)C(=O)NCc1ccc(Cl)c(Cl)c1`, the GI50 in test [1] came to 31 µM; in test [2] it was 30 µM; in the test on HT-29, 33 µM; in [3] it was 33 µM; in the test on SW480, 30 µM; in the test with A-431 it was 30 µM. The concentration for 50% growth inhibition (GI50) with MCF7 was found to be 21 µM; in test [4], 33 µM; in [5], 31 µM; in the test with DU-145, 30 µM; in the test on A2780, 32 µM.

In the case of `N#C/C(=C\c1c[nH]c2ccccc12)C(=O)c1c[nH]c2ccccc12`, the GI50 in [1] came to 12 µM; in test [2], 13 µM; in the test on HT-29, 6 µM; in test [3], 7.6 µM; with SW480, 8.3 µM; in the test on A-431, 7.6 µM. In addition, the GI50 in the test with MCF7 came to 11 µM; in [4] it was 15 µM; in test [5] it was 14 µM; in the test with DU-145 it was 17 µM; in the test with A2780 it was 9.3 µM.

In general, GI50 refers to the concentration that inhibits growth by half.
